Measured values published in article PMC5659729 (Life sciences, 2017).
“Also recorded” adds a separate entry of the source. Blank lines part the entries; values can stand above or below the molecule they belong to.

Key:
[1] = tested on: TNF-α; experiment: Inflammatory marker in serum by ELISA; type: in vivo, mice; settings: for Level of TNF-α in serum versus DCF: pre-treatment TPPU 0.1 mg/kg or OME 50 mg/kg before DCF 100 mg/kg
[2] = tested on: TxB2/PGE2; experiment: PGE2 and TxB2 in plasma; type: in vivo, mice; settings: for Level of TxB2/PGE2 in plasma of DCF treated mice: TPPU 0.1 mg/kg or omeprazole 50 mg/kg + DCF 100 mg/kg
[3] = tested on: gastric mucosa of Swiss Webster mice; experiment: Histopathological evaluation of stomach sections; type: in vivo; settings: DCF 100 mg/kg alone or after TPPU 0.1 mg/kg or OME 50 mg/kg
[4] = tested on: gastric epithelial cells; experiment: TUNEL assay of gastric cell apoptosis; type: in vivo, mice; settings: for DCF-induced apoptosis of stomach epithelial cells (TUNEL) versus DCF: pre-treatment TPPU 0.1 mg/kg or OME 50 mg/kg before DCF 100 mg/kg
[5] = tested on: IL-6; experiment: Inflammatory marker in serum by ELISA; type: in vivo, mice; settings: for Level of IL-6 in serum versus vehicle: DCF 100 mg/kg p.o. single dose; for Level of IL-6 in serum versus DCF: pre-treatment TPPU 0.1 mg/kg or OME 50 mg/kg before DCF 100 mg/kg
How it was run: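 Blood without anticoagulant was collected at sacrifice 6 h post-dose and spun at 4 °C. Serum IL-6 was measured with a pre-coated mouse ELISA kit, in duplicate, n=3–4 animals, reported as mean ± SD.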

[6] = tested on: Swiss Webster mice; experiment: Diclofenac-induced gastric ulcers, ulcer index scoring; type: in vivo
[7] = Quantification of drugs in plasma by LC-MS/MS; type: in vivo, mice; settings: for Alterations in blood levels when TPPU and DCF co-administered: TPPU 0.1 mg/kg/day + DCF 100 mg/kg
[8] = Quantification of pH in gastric content; type: in vivo, mice; settings: DCF 100 mg/kg single dose; TPPU 0.1 mg/kg 7 days + DCF; omeprazole 50 mg/kg 5 days + DCF
[9] = cited from earlier work
[10] = tested on: COX; experiment: PGE2 in stomach as marker of COX activity; type: in vivo, mice; settings: TPPU 0.1 mg/kg or OME 50 mg/kg + DCF 100 mg/kg
[11] = 16 h after radioactive omeprazole administration; cited from earlier work
[12] = tested on: CYP3A4; settings: cited from earlier work
[13] = tested on: recombinant mouse sEH; settings: affinity purified recombinant mouse sEH; cited from earlier work
[14] = tested on: DCF-induced intestinal ulcers; settings: cited from earlier work
[15] = mice; cited from earlier work
[16] = tested on: piroxicam-induced inflammatory bowel disease; settings: cited from earlier work

Compound: O=C(O)Cc1ccccc1Nc1c(Cl)cccc1Cl [Diclofenac, diclofenac sodium]
Level of TNF-α in serum versus vehicle ([1]; DCF 100 mg/kg p.o. single dose): significant increase (p < 0.05); also recorded: increased level of TNF-α significantly | Levels of TxB2/PGE2 in plasma versus vehicle ([2]; DCF 100 mg/kg): significantly decreased | Levels of PGE2 in plasma versus vehicle ([2]; data not shown): not statistically (data not shown) different | Level of TxB2 in plasma ([2]; mice treated with only DCF, level of detection 20 pM): < 20 pM | Histopathological observation of gastric mucosa [3]: ulceration was observed | Apoptosis of stomach epithelial cells (TUNEL positive cells) versus vehicle ([4]; DCF 100 mg/kg, listed as DCF): increased apoptosis significantly | Level of IL-6 in serum versus vehicle [5]: increased levels of IL-6 significantly | Level of IL-6 in serum versus vehicle ([5]; listed as DCF): significant increase (p < 0.05) | Gastric ulcer score 18 h after dosing ([6]; single DCF dose 100 mg/kg, 18 h): returned to normal levels | concentration at 6 h ([7]; Swiss Webster, mouse, plasma, oral, Mean plasma concentration of DCF, mice that received DCF or DCF + TPPU): 4000 ng/mL | Alterations in blood levels when TPPU and DCF co-administered [7]: not observed | Mean plasma concentration of diclofenac, diclofenac only versus DCF + OME ([7]; difference not significant, n=4): approximately 2 times | Effect on pH of stomach (gastric content) [8]: did not alter the pH of stomachs

Compound: COc1ccc2[nH]c([S+]([O-])Cc3ncc(C)c(OC)c3C)nc2c1 (stereo not shown) [Omeprazole]
Half-life monitored in the blood [9]: 5 to 15 min | Level of TNF-α in serum versus DCF ([1]; listed as OME): normalized the level of these cytokines | Level of TxB2/PGE2 in plasma of DCF treated mice [2]: increased the level of TxB2/PGE2 | Histopathological observation of gastric mucosa [3]: minimized gastric erosion | DCF-induced apoptosis of stomach epithelial cells (TUNEL) versus DCF ([4]; listed as OME): decreased apoptosis significantly | Effect on COX activity in stomach (level of PGE2) of DCF treated mice [10]: did not increase the activity of COX | Level of IL-6 in serum versus DCF ([5]; listed as OME): normalized the level of these cytokines | Radioactivity of the stomach relative to blood [11]: 100 times | Incidence of ulceration relative to TPPU + DCF treated animals ([6]; OME 50 mg/kg + DCF 100 mg/kg versus TPPU 0.1 mg/kg + DCF): higher | Effect on activity of CYP3A4 [12]: increase activity of CYP3A4

Compound: CCC(=O)N1CCC(NC(=O)Nc2ccc(OC(F)(F)F)cc2)CC1 [TPPU, N-[1-(1-oxopropyl)-4-piperidinyl]-N′-[4-(trifluoromethoxy)phenyl)-urea]
Level of TNF-α in serum versus DCF [1]: normalized the level of these cytokines; also recorded: decreased level of TNF-α significantly | Level of TxB2/PGE2 in plasma of DCF treated mice [2]: increased the level of TxB2/PGE2 | Histopathological observation of gastric mucosa [3]: Ulceration was minimal | IC50 [13]: […] | DCF-induced apoptosis of stomach epithelial cells (TUNEL) versus DCF [4]: decreased DCF-induced apoptosis of gastric cells; also recorded: decreased apoptosis significantly | Effect on COX activity in stomach (level of PGE2) of DCF treated mice [10]: did not increase the activity of COX | Level of IL-6 in serum versus DCF [5]: normalized the level of these cytokines; also recorded: decreased level of IL-6 significantly | Effect on DCF-induced intestinal ulcers [14]: decreased DCF-induced intestinal ulcers | Oral availability [15]: high oral availability

Compound: O=C(NC12CC3CC(CC(C3)C1)C2)N[C@H]1CC[C@H](Oc2ccc(C(=O)O)cc2)CC1 [t-AUCB, trans-4-[4-(3-adamantan-1-yl-ureido)-cyclohexyloxy]-benzoic acid]
Effect on piroxicam-induced inflammatory bowel disease [16]: decrease piroxicam (a COX inhibitor)-induced inflammatory bowel disease
